Source: ChEMBL document CHEMBL1127442, “Triazolinone biphenylsulfonamide derivatives as orally active angiotensin II antagonists with potent AT1 receptor affinity and enhanced AT2 affinity” (J Med Chem, 1994)
Values joined by “and” are separate entries in the source; they are usually repeats but may differ in a detail not shown here. Equal entries are not always repeated.

Experiments:
[1] = biological target: T1, Type-1 angiotensin II receptor (Oryctolagus cuniculus, UniProt P34976); experiment: In vitro inhibitory activity against angiotensin II rabbit aorta AT1 receptor using radioligand [125I]-Sar Ile-AII; format: tissue-based
T1 sequence (P34976 whole entry): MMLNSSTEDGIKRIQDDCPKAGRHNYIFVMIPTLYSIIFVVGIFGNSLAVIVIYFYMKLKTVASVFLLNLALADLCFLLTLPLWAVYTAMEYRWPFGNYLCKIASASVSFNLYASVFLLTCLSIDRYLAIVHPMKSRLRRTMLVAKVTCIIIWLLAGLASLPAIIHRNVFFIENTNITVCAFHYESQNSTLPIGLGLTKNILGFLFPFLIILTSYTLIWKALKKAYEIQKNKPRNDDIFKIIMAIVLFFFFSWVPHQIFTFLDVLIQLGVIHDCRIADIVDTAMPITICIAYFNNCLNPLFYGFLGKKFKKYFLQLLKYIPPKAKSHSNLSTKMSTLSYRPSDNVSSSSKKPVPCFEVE

[2] = tested on: Rattus norvegicus; experiment: Time from onset of action until significant (i.e., >=30%) inhibition of pressor response is no longer observed, at 1 (mg/kg) intravenous dose; format: functional
[3] = tested on: Rattus norvegicus; experiment: Time from onset of action until significant (i.e., >=30%) inhibition of pressor response is no longer observed, at 0.3 (mg/kg) peroral dose; format: functional
In short: (§1)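 Conscious catheterized male Sprague-Dawley rats received compound iv or po as the water-soluble potassium salt, or in PEG 400 orally. AII (0.1 μg/kg iv) boluses were repeated at intervals while the compound was active.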

[4] = tested on: Rattus norvegicus; experiment: Inhibition of AII pressor response by the compound in conscious, normotensive rats, at 0.3 (mg/kg) peroral dose; format: functional
In short: (§2)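 Male Sprague-Dawley rats (300-400 g) were conscious and catheterized for iv dosing and arterial pressure. Compound was given iv or po as the potassium salt in water, with PEG 400 for some oral doses. […] Peak inhibition is the mean of ≥2 rats.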

[5] = tested on: Rattus norvegicus; experiment: Inhibition of AII pressor response by the compound in conscious, normotensive rats, at 1 (mg/kg) intravenous dose; format: functional; in short: as §2
[6] = biological target: T2, Type-2 angiotensin II receptor (Rattus norvegicus, UniProt P35351); experiment: In vitro inhibitory activity against angiotensin II rat midbrain AT2 receptor using radioligand [125I]-Sar Ile-AII
T2 sequence (P35351 whole entry): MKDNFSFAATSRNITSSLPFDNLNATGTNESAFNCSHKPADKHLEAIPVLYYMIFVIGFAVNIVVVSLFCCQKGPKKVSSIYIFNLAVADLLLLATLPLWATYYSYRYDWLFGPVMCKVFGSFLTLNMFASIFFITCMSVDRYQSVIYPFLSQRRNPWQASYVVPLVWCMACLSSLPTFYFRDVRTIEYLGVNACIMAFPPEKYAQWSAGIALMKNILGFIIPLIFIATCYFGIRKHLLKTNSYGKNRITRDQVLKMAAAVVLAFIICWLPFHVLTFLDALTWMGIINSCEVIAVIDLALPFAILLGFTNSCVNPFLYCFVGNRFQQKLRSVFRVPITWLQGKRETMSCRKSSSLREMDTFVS
In short: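 Dithiothreitol ([…]) was added to the assay mixture to abolish residual AT1 binding. Tubes were run in duplicate, and IC50 came from nonlinear regression of displacement curves.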

[7] = tested on: Rattus norvegicus; experiment: Inhibition of AII pressor response by the compound in conscious, normotensive rats, at 1 (mg/kg) peroral dose; format: functional; in short: as §2
[8] = tested on: Rattus norvegicus; experiment: Time from onset of action until significant (i.e., >=30%) inhibition of pressor response is no longer observed, at 1 (mg/kg) peroral dose; format: functional; in short: as §1
[9] = tested on: Rattus norvegicus; experiment: Inhibition of AII pressor response by the compound in conscious, normotensive rats, at 0.3 (mg/kg) intravenous dose; format: functional; in short: as §2

Row | SMILES | IC50 [1] [nM] | IC50 [6] [nM] | also measured
1 | CCCCc1nn(-c2ccccc2C(F)(F)F)c(=O)n1Cc1ccc(-c2ccccc2S(=O)(=O)NC(=O)C2CC2(F)F)cc1 (configuration not stated) | 0.64 | 86 | Duration [2]: >5 h; Duration [3]: >4 h; Inhibition [4]: 59%; Inhibition [5]: 80%
2 | CCCCc1nn(-c2ccccc2C(F)(F)F)c(=O)n1Cc1ccc(-c2ccccc2S(=O)(=O)NC(=O)c2occc2C)cc1 | 0.21 | 46 | Inhibition [7]: 71%; Duration [2]: >6 h; Duration [8]: >3.5 h; Inhibition [5]: 92%
3 | CCCCc1nn(-c2ccccc2C(F)(F)F)c(=O)n1Cc1ccc(-c2ccccc2S(=O)(=O)NC(=O)c2sccc2Cl)cc1 | 0.27 | 30 | Duration [2]: >6 h; Duration [3]: >5 h; Inhibition [4]: 64%; Inhibition [5]: 90%
4 | CCCCc1nn(-c2ccccc2C(F)(F)F)c(=O)n1Cc1ccc(-c2ccccc2S(=O)(=O)NC(=O)CC(C)(C)C)cc1 | 1.1 | 46 | Duration [3]: >5.5 h; Inhibition [9]: 69%
5 | CCCCc1nn(-c2ccccc2C(F)(F)F)c(=O)n1Cc1ccc(-c2ccccc2S(=O)(=O)NC(=O)NC(C)C)cc1 | 1.1 | 300 | 
6 | CCCCc1nn(-c2ccccc2C(F)(F)F)c(=O)n1Cc1ccc(-c2ccccc2-c2nnn[nH]2)cc1 | 0.78 | 23000 | 
7 | CCCCc1nn(-c2ccccc2C(F)(F)F)c(=O)n1Cc1ccc(-c2ccccc2S(=O)(=O)NC(=O)c2ccccc2Br)cc1 | 0.4 | 45 | 
8 | CCCCc1nn(-c2ccccc2C(F)(F)F)c(=O)n1Cc1ccc(-c2ccccc2S(=O)(=O)NC(=O)C2CC2C)cc1 (configuration not stated) | 0.56 | 120 | 
9 | CCCCCCCC(=O)NS(=O)(=O)c1ccccc1-c1ccc(Cn2c(CCCC)nn(-c3ccccc3C(F)(F)F)c2=O)cc1 | 2.9 | 450 | 
10 | CCCCc1nn(-c2ccccc2C(F)(F)F)c(=O)n1Cc1ccc(-c2ccccc2S(=O)(=O)NC(=O)c2cc(C)oc2C)cc1 | 1 | 310 | 
11 | CCCCc1nn(-c2ccccc2C(F)(F)F)c(=O)n1Cc1ccc(-c2ccccc2S(=O)(=O)NC(=O)C2CC2)cc1 | 1.5 | 110 | 
12 | CCCc1nn(-c2ccccc2C(F)(F)F)c(=O)n1Cc1ccc(-c2ccccc2S(=O)(=O)NC(=O)C2CC2)cc1 | 18 | 410 | 
13 | CCCCc1nn(-c2ccccc2C(F)(F)F)c(=O)n1Cc1ccc(-c2ccccc2S(=O)(=O)NC(=O)c2ccc(Cl)cc2)cc1 | 1.2 | 520 | 
14 | CCCCc1nn(-c2ccccc2C(F)(F)F)c(=O)n1Cc1ccc(-c2ccccc2S(=O)(=O)NC(=O)C2CCOC2)cc1 (configuration not stated) | 2.8 | 280 | 
15 | CCCCc1nn(-c2ccccc2C(F)(F)F)c(=O)n1Cc1ccc(-c2ccccc2S(=O)(=O)NC(=O)c2ccc(C#N)cc2)cc1 | 0.76 | 400 | 
16 | CCCCc1nn(-c2ccccc2C(F)(F)F)c(=O)n1Cc1ccc(-c2ccccc2S(=O)(=O)NC(=O)c2cccc(Cl)c2Cl)cc1 | 0.72 | 780 | 
17 | CCCCc1nn(-c2ccccc2C(F)(F)F)c(=O)n1Cc1ccc(-c2ccccc2S(=O)(=O)NC(=O)c2ccccc2Cl)cc1 | 0.11 | 36 | Duration [2]: >24 h; Duration [8]: >6 h
18 | CCCCc1nn(-c2ccccc2C(F)(F)F)c(=O)n1Cc1ccc(-c2ccccc2S(=O)(=O)NC(=O)c2ocnc2C)cc1 | 1.1 | 35 | 
19 | CCCCc1nn(-c2ccccc2C(F)(F)F)c(=O)n1Cc1ccc(-c2ccccc2S(=O)(=O)Nc2ccc([N+](=O)[O-])cc2)cc1 | 78 | 5200 | 
20 | CCCCc1nn(-c2ccccc2Cl)c(=O)n1Cc1ccc(-c2ccccc2S(N)(=O)=O)cc1 | 820 | 24000 | 
21 | CCCCc1nn(-c2ccccc2C(F)(F)F)c(=O)n1Cc1ccc(-c2ccccc2S(=O)(=O)NC(=O)C2C(C)(C)C2(C)C)cc1 | 3.3 | 130 | 

Row | SMILES | IC50 [1] [nM] | IC50 [6] [nM] | also measured
22 | CCCc1nn(-c2ccccc2C(F)(F)F)c(=O)n1Cc1ccc(-c2ccccc2S(=O)(=O)NC(=O)c2ccccc2)cc1 | 13 | 520 | 
23 | CCCCc1nn(-c2ccccc2C(F)(F)F)c(=O)n1Cc1ccc(-c2ccccc2S(=O)(=O)NC(=O)C2CCCC2)cc1 | 0.32 | 82 | 
24 | CCCCOC(=O)NS(=O)(=O)c1ccccc1-c1ccc(Cn2c(CCCC)nn(-c3ccccc3C(F)(F)F)c2=O)cc1 | 0.59 | 190 | 
25 | CCCCc1nn(-c2ccccc2C(F)(F)F)c(=O)n1Cc1ccc(-c2ccccc2S(=O)(=O)NC(=O)C2SCCS2)cc1 | 0.35 | 35 | 
26 | CCCCc1nn(-c2ccccc2C(F)(F)F)c(=O)n1Cc1ccc(-c2ccccc2S(=O)(=O)NC(=O)c2ccc(C)o2)cc1 | 0.4 | 150 | 
27 | CCCCc1nn(-c2ccccc2C(F)(F)F)c(=O)n1Cc1ccc(-c2ccccc2S(=O)(=O)NC(=O)C2CCCO2)cc1 (configuration not stated) | 4.3 | 180 | 
28 | CCCCc1nn(-c2ccccc2C(F)(F)F)c(=O)n1Cc1ccc(-c2ccccc2S(=O)(=O)NC(=O)c2cc(OC)c(OC)c(OC)c2)cc1 | 21 | 6500 | 
29 | O=C(NS(=O)(=O)c1ccccc1-c1ccc(Cn2c(CCCC(F)(F)F)nn(-c3ccccc3C(F)(F)F)c2=O)cc1)c1ccccc1 | 5.5 | > 300 | 
30 | CCCCc1nn(-c2ccccc2C(F)(F)F)c(=O)n1Cc1ccc(-c2ccccc2S(=O)(=O)NC(=O)C(C)C)cc1 | 0.8 | 150 | Inhibition [7]: 45%; Duration [2]: >6 h; Duration [8]: 1.3 h; Inhibition [5]: 100%
31 | CCCCc1nn(-c2ccccc2C(F)(F)F)c(=O)n1Cc1ccc(-c2ccccc2S(=O)(=O)NC(=O)c2sccc2Br)cc1 | 0.72 | 43 | 
32 | CCCCc1nn(-c2ccccc2C(F)(F)F)c(=O)n1Cc1ccc(-c2ccccc2S(=O)(=O)NC(=O)C2(C)CC2(Cl)Cl)cc1 (configuration not stated) | 0.37 | 120 | 
33 | CCCCc1nn(-c2ccccc2C(F)(F)F)c(=O)n1Cc1ccc(-c2ccccc2S(=O)(=O)NC(=O)c2ccoc2)cc1 | 3.9 | 700 | 
34 | CCCCc1nn(-c2ccccc2C(F)(F)F)c(=O)n1Cc1ccc(-c2ccccc2S(=O)(=O)NC(=O)c2ccccc2C)cc1 | 0.56 | 110 | Inhibition [7]: 57%; Duration [2]: >6 h; Duration [8]: >2 h; Inhibition [5]: 89%
35 | CCCCc1nn(-c2ccccc2C(F)(F)F)c(=O)n1Cc1ccc(-c2ccccc2S(=O)(=O)NC(=O)c2ccc(OC)cc2)cc1 | 0.74 | 500 | 
36 | CCCCc1nn(-c2ccccc2C(F)(F)F)c(=O)n1Cc1ccc(-c2ccccc2S(=O)(=O)NC(=O)c2cc(Cl)ccc2Cl)cc1 | 0.48 | 26 | 
37 | CCCCc1nn(-c2ccccc2C(F)(F)F)c(=O)n1Cc1ccc(-c2ccccc2S(=O)(=O)NC(=O)OCC(C)C)cc1 | 0.42 | 170 | Inhibition [7]: 63%; Duration [2]: >6 h; Duration [3]: >5 h and >3.5 h; Inhibition [4]: 61%; Duration [8]: >5 h; Inhibition [9]: 65%; Inhibition [5]: 72%
38 | CCCCc1nn(-c2ccccc2C(F)(F)F)c(=O)n1Cc1ccc(-c2ccccc2S(=O)(=O)NC(=O)OCC)cc1 | 2.2 | 75 | 
39 | CCCCc1nn(-c2ccccc2C(F)(F)F)c(=O)n1Cc1ccc(-c2ccccc2S(=O)(=O)NC(=O)c2cccs2)cc1 | 0.94 | 540 | Inhibition [7]: 61%; Duration [2]: >5.5 h; Duration [8]: 4.3 h; Inhibition [5]: 76%
40 | CCCCc1nn(-c2ccccc2C(F)(F)F)c(=O)n1Cc1ccc(-c2ccccc2S(=O)(=O)NC(=O)c2ccc(C)s2)cc1 | 0.64 | 190 | 
41 | CCCCc1nn(-c2ccccc2C(F)(F)F)c(=O)n1Cc1ccc(-c2ccccc2S(=O)(=O)NC(=O)C2CC3CCC2C3)cc1 (configuration not stated) | 0.39 | 100 | 
